Reference: PubChem BioAssay AID1381 (University of Pittsburgh Molecular Library Screening Center, 2008)
Hit rate of the full screen: of about 220,000 compounds, about 1,000 (0.45%) were called active.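 How the source made its calls: active means plate z-score of nuclear minus cytoplasmic receptor signal below a set negative limit, without overly bright fluorescence or cell loss (cut at about -3.5 in these data, passing the limit was not always enough); inactive means the rest, inconclusive results apart.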 The sample as a whole holds a higher share of actives than the screen did.

Assay: inhibitors of GR-EGFP nuclear translocation, primary screen, dynein cargo transport inhibitor project, imaging, high-content, 3617.4 mouse cells (AID 1381)
Details: stimulated with dexamethasone, 1 µM
Procedure, shortened: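 Also added: dexamethasone, 1.0 µM final. Medium: tet-free, stripped-serum medium. Detection: fixed, Hoechst-stained cells imaged at 10x for EGFP. Read-out: nuclear-to-cytoplasmic GR-EGFP distribution per well. Times: induction 48 h, compound 1 h, agonist 30 min.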

[1] = measured here: cell count per field, at 20 µM
[2] = measured here: cytoplasmic GR-EGFP intensity, at 20 µM, stronger effect = higher value
[3] = measured here: nuclear GR-EGFP intensity, at 20 µM, stronger effect = lower value

CC(C)Sc1nnc([C@H](Cc2ccccc2)NC(=O)OC(C)(C)C)o1
z-score (at 20 µM, stronger effect = lower value): -1.61 (inactive)
z-score [1]: 1.71
z-score [2]: 0.279
z-score [3]: -0.731

O=c1oc(/C=C/c2ccccc2)nc2ccccc12
z-score (at 20 µM, stronger effect = lower value): 1.7 (inactive)
z-score [1]: -1.1
z-score [2]: -0.0815
z-score [3]: 0.729

Cc1c(C(=O)Nc2ccccc2)sc2nc3n(c(=O)c12)CCCCC3
z-score (at 20 µM, stronger effect = lower value): 0.507 (inactive)
z-score [1]: 0.149
z-score [2]: -0.32
z-score [3]: 0.154

Clc1cccc(-c2nc3nc4ccccc4nc3n2Cc2ccco2)c1
z-score (at 20 µM, stronger effect = lower value): -4.09 (active)
z-score [1]: 0.0368
z-score [2]: 2.09
z-score [3]: -1.78

COc1ccc(C(=O)NCC(=O)N/N=C/c2ccc([N+](=O)[O-])s2)cc1OC
z-score (at 20 µM, stronger effect = lower value): -0.653 (inactive)
z-score [1]: 0.617
z-score [2]: -0.211
z-score [3]: -0.24

Cc1ccc(NC(=O)c2cc(-c3ccc(C)o3)nc3ccccc23)nc1
z-score (at 50 µM, stronger effect = lower value): -3.31 (inactive)
z-score (measured here: cell count per field, at 50 µM): -0.441
z-score (measured here: cytoplasmic GR-EGFP intensity, at 50 µM, stronger effect = higher value): 0.617
z-score (measured here: nuclear GR-EGFP intensity, at 50 µM, stronger effect = lower value): -1.89

N#Cc1cccc(NC(=O)COC(=O)c2ccccc2C(=O)c2ccc(Cl)c([N+](=O)[O-])c2)c1
z-score (at 20 µM, stronger effect = lower value): -0.407 (inactive)
z-score [1]: 0.615
z-score [2]: -0.326
z-score [3]: -0.496

C/C(CC(=O)Nc1cccc(C(F)(F)F)c1)=N\NC(=O)C(=O)NCC(C)C
z-score (at 20 µM, stronger effect = lower value): -0.981 (inactive)
z-score [1]: 0.594
z-score [2]: -0.237
z-score [3]: -0.369

CC(C)(C)c1cc(NC(=O)NN2CCOCC2)nn1-c1c(Cl)cc(Cl)cc1Cl
z-score (at 20 µM, stronger effect = lower value): 0.305 (inactive)
z-score [1]: 0.973
z-score [2]: -0.287
z-score [3]: -0.0782

CCCn1c(SCC(=O)Nc2ccc(C)c(S(=O)(=O)N3CCOCC3)c2)n[nH]c1=O
z-score (at 20 µM, stronger effect = lower value): 1.09 (inactive)
z-score [1]: 0.0169
z-score [2]: -0.261
z-score [3]: 0.257

COc1ccc(CS(=O)/C(Cl)=C(/Cl)C(=O)Nc2ccc(OC)nc2)cc1 (stereo unspecified)
z-score (at 20 µM, stronger effect = lower value): -5.17 (active)
z-score [1]: 0.13
z-score [2]: 3.61
z-score [3]: -2.19

COc1ccccc1NS(=O)(=O)N(C)C
z-score (at 20 µM, stronger effect = lower value): -0.0864 (inactive)
z-score [1]: 0.4
z-score [2]: -0.101
z-score [3]: 0.17

CCOC(=O)C1=C(C)OC(N)=C(C#N)C1c1cncc(-c2ccc(F)cc2)c1 (stereo unspecified)
z-score (at 20 µM, stronger effect = lower value): -3.9 (active)
z-score [1]: -0.136
z-score [2]: 0.28
z-score [3]: -1.42

O=[N+]([O-])c1cc(S(=O)(=O)CCCN2CCOCC2)ccc1F
z-score (at 20 µM, stronger effect = lower value): -4.25 (active)
z-score [1]: 0.317
z-score [2]: 1.15
z-score [3]: -2.3

O=C(NCc1cccnc1)c1cccc(-c2cc3ccccc3oc2=O)c1
z-score (at 20 µM, stronger effect = lower value): -0.31 (inactive)
z-score [1]: 0.631
z-score [2]: -0.22
z-score [3]: -0.235

O=C(Nc1ccccc1)OCc1cc(-c2ccc(Cl)cc2)on1
z-score (at 20 µM, stronger effect = lower value): 1.93 (inactive)
z-score [1]: -1.86
z-score [2]: -0.165
z-score [3]: 1.78

CCCSC(=S)NC1CCS(=O)(=O)C1 (stereo unspecified)
z-score (at 20 µM, stronger effect = lower value): -1.85 (inactive)
z-score [1]: 0.977
z-score [2]: -0.0684
z-score [3]: -0.34

C/C(=N\NC(=O)CSc1nc2ccccc2c(=O)n1-c1ccccc1C)c1cccs1
z-score (at 20 µM, stronger effect = lower value): 0.968 (inactive)
z-score [1]: -0.667
z-score [2]: -0.231
z-score [3]: 0.554

O=C(NNS(=O)(=O)Cc1ccccc1)c1ccc([N+](=O)[O-])cc1
z-score (at 20 µM, stronger effect = lower value): -0.775 (inactive)
z-score [1]: 0.134
z-score [2]: -0.751
z-score [3]: -0.634
